ChEMBL document CHEMBL4732167, “Structure based design, synthesis, and biological evaluation of imidazole derivatives targeting dihydropteroate synthase enzyme” (Bioorg Med Chem Lett, 2021)
In brackets after ≈: the same amount, converted by molar mass.

Tested on: not listed separately
Assay: Antioxidant activity assessed as hydrogen peroxide radical scavenging activity at 25 ug/ml (reference value: 23.6 to 43.1 %)
Type: functional
Conditions: dose 25.0 µg/ml
Procedure, shortened: (§1)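 Hydrogen peroxide scavenging was measured across a compound series of 0, 25, 50, 75 and 100 µg/ml.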

Row | SMILES | Activity [%]
1 | CC(=O)c1c(C)nc(SCC(=O)Nc2ccc(OCc3ccc(F)cc3)cc2)n1-c1ccc(F)cc1 | 46.1
2 | CC(=O)c1c(C)nc(SCC(=O)Nc2ccc(OCc3ccc(F)cc3)cc2)n1-c1ccc(Cl)cc1 | 51

Tested on: Plasmodium falciparum
Assay: Antimalarial activity against Plasmodium falciparum assessed as parasite growth inhibition
Type: functional, organism-based
Conditions: not given

Row | SMILES | IC50 [mg/L]
3 | CC(=O)c1c(C)nc(SCC(=O)Nc2ccc(OCc3ccc(F)cc3)cc2)n1-c1ccc(F)cc1 | 0.82 (≈ 1.62 µM)
4 | CC(=O)c1c(C)nc(SCC(=O)Nc2ccc(OCc3ccc(F)cc3)cc2)n1-c1ccc(Cl)cc1 | 0.73 (≈ 1.39 µM)

Tested on: Mycobacterium tuberculosis
Assay: Antibacterial activity against Mycobacterium tuberculosis H37Rv assessed as bacterial growth inhibition
Type: functional
Conditions: not given

Row | SMILES | MIC [mg/L]
5 | CC(=O)c1c(C)nc(SCC(=O)Nc2ccc(OCc3ccc(F)cc3)cc2)n1-c1ccc(F)cc1 | 100 (≈ 197 µM)
6 | CC(=O)c1c(C)nc(SCC(=O)Nc2ccc(OCc3ccc(F)cc3)cc2)n1-c1ccc(Cl)cc1 | 62.5 (≈ 119 µM)

Tested on: not listed separately
Assay: Antioxidant activity assessed as hydrogen peroxide radical scavenging activity at 75 ug/ml (reference value: 23.6 to 43.1 %)
Type: functional
Conditions: dose 75.0 µg/ml
Procedure, shortened: as §1

Row | SMILES | Activity [%]
7 | CC(=O)c1c(C)nc(SCC(=O)Nc2ccc(OCc3ccc(F)cc3)cc2)n1-c1ccc(F)cc1 | 63.1
8 | CC(=O)c1c(C)nc(SCC(=O)Nc2ccc(OCc3ccc(F)cc3)cc2)n1-c1ccc(Cl)cc1 | 74.5

Tested on: Pseudomonas aeruginosa
Assay: Antibacterial activity against Pseudomonas aeruginosa MTCC 1688 assessed as bacterial growth inhibition
Type: functional
Conditions: not given

Row | SMILES | MIC [mg/L]
9 | CC(=O)c1c(C)nc(SCC(=O)Nc2ccc(OCc3ccc(F)cc3)cc2)n1-c1ccc(F)cc1 | 100 (≈ 197 µM)
10 | CC(=O)c1c(C)nc(SCC(=O)Nc2ccc(OCc3ccc(F)cc3)cc2)n1-c1ccc(Cl)cc1 | 25 (≈ 47.7 µM)

Tested on: not listed separately
Assay: Antioxidant activity assessed as DPPH radical scavenging activity at 25 ug/ml (reference value: 22 to 40.2 %)
Type: functional
Conditions: dose 25.0 µg/ml
Procedure, shortened: (§2)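 DPPH radical scavenging was measured at 0, 25, 50, 75 and 100 µg/ml of each compound. Ascorbic acid was the reference.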

Row | SMILES | Activity [%]
11 | CC(=O)c1c(C)nc(SCC(=O)Nc2ccc(OCc3ccc(F)cc3)cc2)n1-c1ccc(F)cc1 | 34.8
12 | CC(=O)c1c(C)nc(SCC(=O)Nc2ccc(OCc3ccc(F)cc3)cc2)n1-c1ccc(Cl)cc1 | 42.9

Tested on: Escherichia coli
Assay: Antibacterial activity against Escherichia coli MTCC 443 assessed as bacterial growth inhibition
Type: functional
Conditions: not given

Row | SMILES | MIC [mg/L]
13 | CC(=O)c1c(C)nc(SCC(=O)Nc2ccc(OCc3ccc(F)cc3)cc2)n1-c1ccc(F)cc1 | 125 (≈ 246 µM)
14 | CC(=O)c1c(C)nc(SCC(=O)Nc2ccc(OCc3ccc(F)cc3)cc2)n1-c1ccc(Cl)cc1 | 50 (≈ 95.4 µM)

Tested on: Streptococcus pyogenes
Assay: Antibacterial activity against Streptococcus pyogenes MTCC 442 assessed as bacterial growth inhibition
Type: functional
Conditions: not given

Row | SMILES | MIC [mg/L]
15 | CC(=O)c1c(C)nc(SCC(=O)Nc2ccc(OCc3ccc(F)cc3)cc2)n1-c1ccc(F)cc1 | 125 (≈ 246 µM)
16 | CC(=O)c1c(C)nc(SCC(=O)Nc2ccc(OCc3ccc(F)cc3)cc2)n1-c1ccc(Cl)cc1 | 100 (≈ 191 µM)

Tested on: Staphylococcus aureus
Assay: Antibacterial activity against Staphylococcus aureus MTCC 96 assessed as bacterial growth inhibition
Type: functional
Conditions: not given

Row | SMILES | MIC [mg/L]
17 | CC(=O)c1c(C)nc(SCC(=O)Nc2ccc(OCc3ccc(F)cc3)cc2)n1-c1ccc(F)cc1 | 62.5 (≈ 123 µM)
18 | CC(=O)c1c(C)nc(SCC(=O)Nc2ccc(OCc3ccc(F)cc3)cc2)n1-c1ccc(Cl)cc1 | 100 (≈ 191 µM)

Tested on: not listed separately
Assay: Antioxidant activity assessed as nitric oxide radical scavenging activity at 100 ug/ml (reference value: 25.8 to 41.6 %)
Type: functional
Conditions: dose 100.0 µg/ml
Procedure, shortened: (§3)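 Nitric oxide radical scavenging was tested at 0, 25, 50, 75 and 100 µg/ml of compound.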

Row | SMILES | Activity [%]
19 | CC(=O)c1c(C)nc(SCC(=O)Nc2ccc(OCc3ccc(F)cc3)cc2)n1-c1ccc(F)cc1 | 89.6
20 | CC(=O)c1c(C)nc(SCC(=O)Nc2ccc(OCc3ccc(F)cc3)cc2)n1-c1ccc(Cl)cc1 | 89.5

Tested on: Enterococcus
Assay: Antibacterial activity against vancomycin-resistant Enterococcus assessed as inhibition of bacterial growth
Type: functional
Conditions: not given
Procedure, shortened: (§4)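 Growth inhibition of the drug-resistant strain was read out as the minimum inhibitory concentration (MIC), reported in µg/mL. The same protocol was also run on an ESBL strain.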

Row | SMILES | MIC [mg/L]
21 | CC(=O)c1c(C)nc(SCC(=O)Nc2ccc(OCc3ccc(F)cc3)cc2)n1-c1ccc(F)cc1 | 125 (≈ 246 µM)
22 | CC(=O)c1c(C)nc(SCC(=O)Nc2ccc(OCc3ccc(F)cc3)cc2)n1-c1ccc(Cl)cc1 | 62.5 (≈ 119 µM)

Tested on: Bacteria
Assay: Antibacterial activity against ESBL-producing bacteria assessed as bacterial growth inhibition
Type: functional
Conditions: not given
Procedure, shortened: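 Values are minimum inhibitory concentrations (MIC) in µg/mL, determined at an outside microbiology laboratory.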

Row | SMILES | MIC [mg/L]
23 | CC(=O)c1c(C)nc(SCC(=O)Nc2ccc(OCc3ccc(F)cc3)cc2)n1-c1ccc(F)cc1 | 250 (≈ 493 µM)
24 | CC(=O)c1c(C)nc(SCC(=O)Nc2ccc(OCc3ccc(F)cc3)cc2)n1-c1ccc(Cl)cc1 | 62.5 (≈ 119 µM)

Tested on: not listed separately
Assay: Antioxidant activity assessed as nitric oxide radical scavenging activity at 25 ug/ml (reference value: 25.8 to 41.6 %)
Type: functional
Conditions: dose 25.0 µg/ml
Procedure, shortened: as §3

Row | SMILES | Activity [%]
25 | CC(=O)c1c(C)nc(SCC(=O)Nc2ccc(OCc3ccc(F)cc3)cc2)n1-c1ccc(F)cc1 | 46.8
26 | CC(=O)c1c(C)nc(SCC(=O)Nc2ccc(OCc3ccc(F)cc3)cc2)n1-c1ccc(Cl)cc1 | 50.8

Tested on: Candida albicans
Assay: Antifungal activity against Candida albicans MTCC 227 assessed as fungal growth inhibition
Type: functional
Conditions: not given

Row | SMILES | MFC [mg/L]
27 | CC(=O)c1c(C)nc(SCC(=O)Nc2ccc(OCc3ccc(F)cc3)cc2)n1-c1ccc(F)cc1 | 500 (≈ 985 µM)
28 | CC(=O)c1c(C)nc(SCC(=O)Nc2ccc(OCc3ccc(F)cc3)cc2)n1-c1ccc(Cl)cc1 | 1000 (≈ 1910 µM)

Tested on: not listed separately
Assay: Antioxidant activity assessed as nitric oxide radical scavenging activity at 50 ug/ml (reference value: 25.8 to 41.6 %)
Type: functional
Conditions: dose 50.0 µg/ml
Procedure, shortened: as §3

Row | SMILES | Activity [%]
29 | CC(=O)c1c(C)nc(SCC(=O)Nc2ccc(OCc3ccc(F)cc3)cc2)n1-c1ccc(F)cc1 | 60.4
30 | CC(=O)c1c(C)nc(SCC(=O)Nc2ccc(OCc3ccc(F)cc3)cc2)n1-c1ccc(Cl)cc1 | 58.3

Tested on: not listed separately
Assay: Antioxidant activity assessed as hydrogen peroxide radical scavenging activity at 50 ug/ml (reference value: 23.6 to 43.1 %)
Type: functional
Conditions: dose 50.0 µg/ml
Procedure, shortened: as §1

Row | SMILES | Activity [%]
31 | CC(=O)c1c(C)nc(SCC(=O)Nc2ccc(OCc3ccc(F)cc3)cc2)n1-c1ccc(F)cc1 | 53.4
32 | CC(=O)c1c(C)nc(SCC(=O)Nc2ccc(OCc3ccc(F)cc3)cc2)n1-c1ccc(Cl)cc1 | 68.4

Tested on: not listed separately
Assay: Antioxidant activity assessed as nitric oxide radical scavenging activity at 75 ug/ml (reference value: 25.8 to 41.6 %)
Type: functional
Conditions: dose 75.0 µg/ml
Procedure, shortened: as §3

Row | SMILES | Activity [%]
33 | CC(=O)c1c(C)nc(SCC(=O)Nc2ccc(OCc3ccc(F)cc3)cc2)n1-c1ccc(F)cc1 | 70.3
34 | CC(=O)c1c(C)nc(SCC(=O)Nc2ccc(OCc3ccc(F)cc3)cc2)n1-c1ccc(Cl)cc1 | 84.3

Tested on: not listed separately
Assay: Antioxidant activity assessed as hydrogen peroxide radical scavenging activity at 100 ug/ml (reference value: 23.6 to 43.1 %)
Type: functional
Conditions: dose 100.0 µg/ml
Procedure, shortened: as §1

Row | SMILES | Activity [%]
35 | CC(=O)c1c(C)nc(SCC(=O)Nc2ccc(OCc3ccc(F)cc3)cc2)n1-c1ccc(F)cc1 | 71.2
36 | CC(=O)c1c(C)nc(SCC(=O)Nc2ccc(OCc3ccc(F)cc3)cc2)n1-c1ccc(Cl)cc1 | 88.1

Tested on: Aspergillus clavatus
Assay: Antifungal activity against Aspergillus clavatus MTCC 1323 assessed as fungal growth inhibition
Type: functional
Conditions: not given

Row | SMILES | MFC [mg/L]
37 | CC(=O)c1c(C)nc(SCC(=O)Nc2ccc(OCc3ccc(F)cc3)cc2)n1-c1ccc(F)cc1 | 500 (≈ 985 µM)
38 | CC(=O)c1c(C)nc(SCC(=O)Nc2ccc(OCc3ccc(F)cc3)cc2)n1-c1ccc(Cl)cc1 | 1000 (≈ 1910 µM)

Tested on: Aspergillus niger
Assay: Antifungal activity against Aspergillus niger MTCC 282 assessed as fungal growth inhibition
Type: functional
Conditions: not given

Row | SMILES | MFC [mg/L]
39 | CC(=O)c1c(C)nc(SCC(=O)Nc2ccc(OCc3ccc(F)cc3)cc2)n1-c1ccc(F)cc1 | 1000 (≈ 1970 µM)
40 | CC(=O)c1c(C)nc(SCC(=O)Nc2ccc(OCc3ccc(F)cc3)cc2)n1-c1ccc(Cl)cc1 | 1000 (≈ 1910 µM)

Tested on: not listed separately
Assay: Antioxidant activity assessed as DPPH radical scavenging activity at 100 dilution
Type: functional
Conditions: not given

Row | SMILES | Activity [%]
41 | CC(=O)c1c(C)nc(SCC(=O)Nc2ccc(OCc3ccc(F)cc3)cc2)n1-c1ccc(F)cc1 | 89.4

Tested on: not listed separately
Assay: Antioxidant activity assessed as DPPH radical scavenging activity at 50 ug/ml (reference value: 22 to 40.2 %)
Type: functional
Conditions: dose 50.0 µg/ml
Procedure, shortened: as §2

Row | SMILES | Activity [%]
42 | CC(=O)c1c(C)nc(SCC(=O)Nc2ccc(OCc3ccc(F)cc3)cc2)n1-c1ccc(F)cc1 | 56.4
43 | CC(=O)c1c(C)nc(SCC(=O)Nc2ccc(OCc3ccc(F)cc3)cc2)n1-c1ccc(Cl)cc1 | 58.6

Tested on: not listed separately
Assay: Antioxidant activity assessed as DPPH radical scavenging activity at 75 ug/ml (reference value: 22 to 40.2 %)
Type: functional
Conditions: dose 75.0 µg/ml
Procedure, shortened: as §2

Row | SMILES | Activity [%]
44 | CC(=O)c1c(C)nc(SCC(=O)Nc2ccc(OCc3ccc(F)cc3)cc2)n1-c1ccc(F)cc1 | 71.6
45 | CC(=O)c1c(C)nc(SCC(=O)Nc2ccc(OCc3ccc(F)cc3)cc2)n1-c1ccc(Cl)cc1 | 67

Tested on: not listed separately
Assay: Antioxidant activity assessed as DPPH radical scavenging activity at 100 ug/ml (reference value: 22 to 40.2 %)
Type: functional
Conditions: dose 100.0 µg/ml
Procedure, shortened: as §2

Row | SMILES | Activity [%]
46 | CC(=O)c1c(C)nc(SCC(=O)Nc2ccc(OCc3ccc(F)cc3)cc2)n1-c1ccc(F)cc1 | 89.4
47 | CC(=O)c1c(C)nc(SCC(=O)Nc2ccc(OCc3ccc(F)cc3)cc2)n1-c1ccc(Cl)cc1 | 91

Tested on: Staphylococcus aureus
Assay: Antibacterial activity against methicillin-resistant Staphylococcus aureus assessed as inhibition of bacterial growth
Type: functional
Conditions: not given
Procedure, shortened: as §4

Row | SMILES | MIC [mg/L]
48 | CC(=O)c1c(C)nc(SCC(=O)Nc2ccc(OCc3ccc(F)cc3)cc2)n1-c1ccc(F)cc1 | 100 (≈ 197 µM)
49 | CC(=O)c1c(C)nc(SCC(=O)Nc2ccc(OCc3ccc(F)cc3)cc2)n1-c1ccc(Cl)cc1 | 125 (≈ 239 µM)
